Test results as given in paper PMC5559291 (Journal of the American Chemical Society, 2015).
Like-named read-outs stand apart in the source and are kept apart here.

How the values were obtained:
[1] = assay type: physicochemical
[2] = ref 7c, 7d, cited from earlier work
[3] = assay type: physicochemical; conditions: from sedimentation velocity on diluted samples
Procedure, shortened: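 Diluted neutral-pH and protofibril Aβ40 samples were loaded into 12 mm path-length cells, equilibrated 2 h at 20.0° C, and spun at 20,000-50,000 rpm. Detection used absorbance at 280 nm and Rayleigh interference. Data were analysed as continuous c(s) distributions of Lamm equation solutions with maximum-entropy regularization, and sedimentation coefficients were corrected to 20° C water.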

[4] = Persistence of Aβ40 protofibrils in quiescent solution; assay type: physicochemical
Sedimentation velocity = assay type: physicochemical
[5] = typical values; cited from earlier work
[6] = Size exclusion chromatography; assay type: physicochemical; conditions: protofibril sample; SEC deemed unreliable by the authors
Procedure, shortened: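 Superose 6 10/300 GL column (Vc = 24 ml); 50 μl Aβ40 sample injected and eluted at 0.5 ml/min. The column was equilibrated in either 10 mM sodium phosphate (pH 7.4) or 20 mM NaOH, with or without 150 mM NaCl. Apparent molecular weight was read from elution volume.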

[7] = 37° C; cited from earlier work
[8] = protofibril sample, 2.0 mM Aβ40

Substance: Aβ40: 40-residue amyloid-β peptide, made by FMOC solid-phase synthesis
- monomeric fraction ([1]; high pH samples): > 90%
- fraction of protofibrillar assemblies ([1]; protofibril samples): > 90%
- incubation time for evolution of spherical assemblies to mature fibrils ([2]; TEM, without sonication or agitation): more than 50 h
- size of long-lived spherical assemblies ([2]; formed at 4° C, pH 7.4, 100 μM peptide): ~650 kDa
- quasi-equilibrium solubility of Aβ40 assemblies ([3]; neutral pH sample): greater than 10 μM
- quasi-equilibrium solubility of Aβ40 assemblies ([3]; protofibril sample): greater than 10 μM
- stability of protofibrils ([4]; quiescent solutions at pH 7.5, TEM): stable for at least several weeks
- persistence of protofibrils ([4]; room temperature, without sonication or agitation of the Aβ40 solution): at least 20 days
- apparent molar mass of slowly sedimenting species (Sedimentation velocity; neutral pH sample, 2.0 mM Aβ40): 4.7 kDa
- estimated molar masses of aggregates (Sedimentation velocity; neutral pH sample, 2.0 mM Aβ40): around 0.4 MDa
- sedimentation coefficients of aggregates (broadly distributed around) (Sedimentation velocity; neutral pH sample, 2.0 mM Aβ40): around 11 S
- aggregates as fraction of the loading signal (Sedimentation velocity; neutral pH sample, 2.0 mM Aβ40, pH 7.5): approximately 75%
- sedimentation coefficient of slowly sedimenting species (Sedimentation velocity; neutral pH sample, 2.0 mM Aβ40, remaining material): ~0.6 S
- apparent molar masses of rapidly sedimenting species (Sedimentation velocity; [8]): roughly 10 MDa
- fraction of material consisting of rapidly sedimenting species (Sedimentation velocity; [8]): approximately 95%
- quasi-equilibrium solubility of mature fibrils [5]: less than 1 μM
- apparent molecular weight of a large fraction of material [6]: greater than 1 MDa

Substance: Aβ42: 42-residue amyloid-β peptide; literature results only
- time for subsequent conversion to fibrils [7]: ≤ 12 days
